The values below come from ChEMBL document CHEMBL3580657, “Design and Evaluation of 3-(Benzylthio)benzamide Derivatives as Potent and Selective SIRT2 Inhibitors” (ACS Med Chem Lett, 2015).

For series [1], the target named is T1, NAD-dependent protein deacetylase sirtuin-2 (Homo sapiens) (UniProt Q8IXJ6).
T1 sequence (whole entry): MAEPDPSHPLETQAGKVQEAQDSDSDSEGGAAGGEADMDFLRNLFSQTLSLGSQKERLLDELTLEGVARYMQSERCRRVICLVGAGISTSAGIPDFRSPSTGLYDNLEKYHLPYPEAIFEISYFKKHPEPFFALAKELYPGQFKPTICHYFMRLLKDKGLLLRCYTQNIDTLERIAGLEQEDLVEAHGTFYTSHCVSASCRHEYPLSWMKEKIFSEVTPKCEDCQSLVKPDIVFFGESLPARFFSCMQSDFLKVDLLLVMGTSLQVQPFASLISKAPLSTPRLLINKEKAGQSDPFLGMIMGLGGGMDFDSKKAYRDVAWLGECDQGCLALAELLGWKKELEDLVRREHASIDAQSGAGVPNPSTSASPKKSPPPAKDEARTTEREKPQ
Kind of series: Inhibition of SIRT2 (unknown origin) at 10 uM by Flour-de-Lys fluorescent biochemical assay. In outline:
(§1)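 Biochemical sirtuin deacetylation assays (SIRT1, SIRT2, SIRT3) run as in earlier work. Single 10 μM dose in triplicate. Primary screen was SIRT2, with SIRT1 and SIRT3 as counter-screens. A reference compound was included with each assay.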

Series [2] concerns the target T2, NAD-dependent protein deacetylase sirtuin-1 (Homo sapiens) (UniProt Q96EB6).
T2 sequence (whole entry): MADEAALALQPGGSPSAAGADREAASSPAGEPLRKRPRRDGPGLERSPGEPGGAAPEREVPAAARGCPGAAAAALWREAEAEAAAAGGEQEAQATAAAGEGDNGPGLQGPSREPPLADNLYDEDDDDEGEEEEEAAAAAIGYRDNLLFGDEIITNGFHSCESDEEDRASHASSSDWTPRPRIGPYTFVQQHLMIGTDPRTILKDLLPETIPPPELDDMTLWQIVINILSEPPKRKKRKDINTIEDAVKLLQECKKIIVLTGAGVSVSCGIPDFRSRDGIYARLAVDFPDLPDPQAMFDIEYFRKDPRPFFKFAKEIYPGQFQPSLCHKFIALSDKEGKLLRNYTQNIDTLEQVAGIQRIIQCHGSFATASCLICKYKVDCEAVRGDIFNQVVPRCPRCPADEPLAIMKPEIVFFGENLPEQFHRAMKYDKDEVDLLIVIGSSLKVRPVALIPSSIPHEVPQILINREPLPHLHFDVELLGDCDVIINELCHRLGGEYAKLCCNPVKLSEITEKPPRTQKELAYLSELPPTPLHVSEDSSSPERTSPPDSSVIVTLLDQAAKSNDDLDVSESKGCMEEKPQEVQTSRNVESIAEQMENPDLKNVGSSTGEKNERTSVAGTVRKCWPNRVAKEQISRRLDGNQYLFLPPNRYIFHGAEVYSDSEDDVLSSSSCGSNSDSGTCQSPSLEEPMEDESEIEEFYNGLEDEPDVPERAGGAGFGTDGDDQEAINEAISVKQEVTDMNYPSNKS
As to the kind of experiment: Inhibition of SIRT1 (unknown origin) at 10 uM by Flour-de-Lys fluorescent biochemical assay. An outline of the steps: as §1

Series [3] has as its target T3, NAD-dependent protein deacetylase sirtuin-2 (Homo sapiens, UniProt Q8IXJ6).
T3 sequence (Q8IXJ6 whole entry): T1 sequence (whole entry)
As to the kind of experiment: Inhibition of SIRT2 (unknown origin) by Flour-de-Lys fluorescent biochemical assay.

Series [4] addresses T4, NAD-dependent protein deacetylase sirtuin-3, mitochondrial (Homo sapiens) (UniProt Q9NTG7).
T4 sequence (whole entry): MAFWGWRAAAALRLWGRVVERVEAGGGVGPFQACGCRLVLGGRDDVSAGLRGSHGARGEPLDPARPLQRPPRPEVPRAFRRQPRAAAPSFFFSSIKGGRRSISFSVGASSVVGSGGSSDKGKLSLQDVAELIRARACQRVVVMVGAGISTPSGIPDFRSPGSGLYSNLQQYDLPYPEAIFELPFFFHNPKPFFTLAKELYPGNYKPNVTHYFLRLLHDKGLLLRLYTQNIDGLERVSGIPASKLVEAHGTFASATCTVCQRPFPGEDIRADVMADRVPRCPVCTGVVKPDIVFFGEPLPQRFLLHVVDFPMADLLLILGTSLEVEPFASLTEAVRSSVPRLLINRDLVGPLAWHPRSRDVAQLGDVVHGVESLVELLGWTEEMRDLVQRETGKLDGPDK
As to the kind of experiment: Inhibition of SIRT3 (unknown origin) at 10 uM by Flour-de-Lys fluorescent biochemical assay. An outline of the steps:
as §1

Series [5] concerns the target T5, NAD-dependent protein deacetylase sirtuin-2 (Rattus norvegicus) (UniProt Q5RJQ4).
T5 sequence (whole entry): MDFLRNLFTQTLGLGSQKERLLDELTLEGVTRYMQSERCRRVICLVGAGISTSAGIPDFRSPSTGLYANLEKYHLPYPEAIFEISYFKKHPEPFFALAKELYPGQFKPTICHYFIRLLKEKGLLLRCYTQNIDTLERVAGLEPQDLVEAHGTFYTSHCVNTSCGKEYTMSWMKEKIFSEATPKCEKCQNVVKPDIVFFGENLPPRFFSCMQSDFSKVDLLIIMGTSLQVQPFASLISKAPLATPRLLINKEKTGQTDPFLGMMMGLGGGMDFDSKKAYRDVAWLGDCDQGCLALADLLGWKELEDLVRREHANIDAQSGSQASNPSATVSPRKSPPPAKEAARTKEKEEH
Kind of series: Inhibition of SIRT2 in rat PC12 cells expressing inducible HD103Q-EGFP fusion fragment of huntingtin mutant assessed as reduction in number and size of fluorescent polyQ inclusions at 5 uM treated simultaneously with 2.5 uM ecdysone-inducible gene inducer muristerone A for 24 hrs by fluorescence microscopy. The format is cell-based. The note with it: PC-12. An outline of the steps:
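PC12 cells carrying inducible HD103Q-EGFP huntingtin fragment were induced with 2.5 μM muristerone A for 24 h, simultaneous with compound at 25, 10 or 5 μM. PolyQ aggregation was scored by epifluorescence microscopy as number and size of fluorescent inclusions.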

In series [6] the target is T5, NAD-dependent protein deacetylase sirtuin-2 (Rattus norvegicus). Kind of series: Inhibition of SIRT2 in rat ST14A cells assessed as increase in alpha-tubulin K40 acetylation at 25 uM incubated for 6 hrs by SDS-PAGE and Western blotting method. It counts as cell-based. An outline of the steps:
(§2)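 Cells were treated with compound for 6 h across 0.5–50 μM. Extracts were resolved by SDS-PAGE and immunoblotted with an antibody to acetyl-K40 α-tubulin, with GAPDH as loading control. In ST14A, signal was normalized to GAPDH and quantified from blots.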
On the technique in general: Immunoblotting shows a protein as a band on a membrane.

The nature of series [7]: Toxicity in rat PC12 cells expressing inducible HD103Q-EGFP fusion fragment of huntingtin mutant assessed as effect on cell density at 5 uM by phase contrast microscopy. The format is cell-based. The note with it: pc-12, 5 µM.
Series [8] addresses T5, NAD-dependent protein deacetylase sirtuin-2 (Rattus norvegicus). Kind of series: Inhibition of SIRT2 in rat ST14A cells assessed as increase in alpha-tubulin K40 acetylation at 0.5 to 50 uM incubated for 6 hrs by SDS-PAGE and Western blotting method. The format is cell-based. In outline: as §2

The source made the active and inactive calls. No cut-off for these calls is given here.

As to `O=C(Nc1ccc(Br)cc1)c1cccc(S(=O)(=O)Cc2ccc(Cl)cc2)c1`, the inhibition in series [1] is 0%.
For the compound `COc1ccc(CS(=O)(=O)c2cccc(C(=O)Nc3ccc(C#N)cc3)c2)cc1`, the results for the inhibition in series [1], in series [2] and in series [4] were 50%, 3% and 0%, respectively. Besides, the IC50 in series [3] (read-out: IC50) amounted to 6.7 µM.
Consider `COc1ccc(C[S+]([O-])c2cccc(C(=O)Nc3ccc(C#N)cc3)c2)cc1` (stereo not drawn), for which, in series [1], the inhibition came out at 21%.
On the same count and under the same terms, then `CS(=O)(=O)c1ccc(NC(=O)c2cccc([S+]([O-])Cc3ccc(Cl)cc3)c2)cc1` (stereo not drawn), with 18%.
In the case of `N#Cc1ccc(NC(=O)c2cccc([S+]([O-])Cc3ccc(Cl)cc3)c2)cc1` (stereo not drawn), the inhibition is 47% in series [1], 12% in series [2] and 11% in series [4]. The IC50 in series [3] (read-out: IC50) turned out to be 7.1 µM.
The corresponding values for `N#Cc1ccc(NC(=O)c2cccc(SCc3ccc(Cl)cc3)c2)cc1` are 81%, 8%, 0% and 2.9 µM.
As to `N#Cc1ccc(NC(=O)c2cccc(S(=O)(=O)Nc3ccc(Cl)cn3)c2)cc1`, in series [3], the IC50 result is “Not Active”.
Turning to `CSc1ccc(CSc2cccc(C(=O)Nc3ccc(C#N)cc3)c2)cc1`, the inhibition in series [1] was 83%; in series [2] it was 3%; in series [4], 0%. Moreover, the inhibition entry in series [5] and in series [6] was “Active” each time. For the same compound, the half-inhibitory concentration (IC50) in series [3] (read-out: IC50) turned out to be 2.4 µM. In addition, the Activity entry in series [7] is “Non-toxic”.
In the case of `C[S+]([O-])c1ccc(NC(=O)c2cccc([S+]([O-])Cc3ccc(Cl)cc3)c2)cc1` (stereo not drawn), the inhibition in series [1] was found to be 24%.
In the case of `O=C(Nc1ccc(Cl)cc1)c1cccc(S(=O)(=O)Cc2ccc(Cl)cc2)c1`, the inhibition in series [1] is 0%.
`C[S+]([O-])c1ccc(NC(=O)c2cccc(SCc3ccc(Cl)cc3)c2)cc1` (stereo not drawn): the inhibition entry in series [8] is “Dose-dependent effect”; in series [1] it was 60%; in series [2], 10%; in series [4], 8%. Also, the concentration for half-maximal inhibition (IC50) in series [3] (read-out: IC50) is 8.4 µM.
In series [1], `O=C(Nc1ccc(Cl)cn1)c1cccc(S(=O)(=O)Cc2ccc(Cl)cc2)c1` yielded an inhibition of 2%.
On the same count and under the same terms, then `O=C(Nc1ccc(Cl)nn1)c1cccc(S(=O)(=O)Cc2ccc(Cl)cc2)c1`, with 0%.
Same read-out and setting: then `CC(=O)c1ccc(NC(=O)c2cccc(S(=O)(=O)Cc3ccc(Cl)cc3)c2)cc1`, with 23%.
In the case of `N#Cc1ccc(NC(=O)c2cccc(S(=O)(=O)Cc3ccc(Cl)cc3)c2)cc1`, the results for the inhibition in series [1], in series [2] and in series [4] were 40%, 0% and 0%, respectively. Also, the IC50 in series [3] (read-out: IC50) was 4.7 µM.
`CS(=O)(=O)c1ccc(NC(=O)c2cccc(S(=O)(=O)Cc3ccc(Cl)cc3)c2)cc1` yielded an inhibition in series [1] of 17%.

What is called inhibition is the share of the control response that was lost under treatment. Usually IC50 stands for the midpoint of a concentration-inhibition curve.
